Data from ChEMBL document CHEMBL1811823, “Quinazolinone linked pyrrolo[2,1-c][1,4]benzodiazepine (PBD) conjugates: Design, synthesis and biological evaluation as potential anticancer agents” (2010).
Activity calls are given as the source filed them. No cut-off for these calls is given here.

Tests used:
MDA-MB-231 = assay: Growth inhibition of human MDA-MB-231 cells by NCI anti-cancer screening method; assay type: functional
UACC-257 = assay: Growth inhibition of human UACC257 cells by NCI anti-cancer screening method; assay type: functional
A498 = assay: Growth inhibition of human A498 cells by NCI anti-cancer screening method; assay type: functional
MDA-MB-468 = assay: Growth inhibition of human MDA-MB-468 cells by NCI anti-cancer screening method; assay type: functional
COLO 205 = assay: Growth inhibition of human COLO205 cells by NCI anti-cancer screening method; assay type: functional
BT-549 = assay: Growth inhibition of human BT549 cells by NCI anti-cancer screening method; assay type: functional
A-375 [1] = assay: Inhibition of NF-kappaB signaling in human A375 cells at 4 uM after 24 hrs by Western blot; assay type: cell-based
How it was run: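 A375 cells (DMEM, 10% FCS, 37 °C, 5% CO2) were treated at 4 µM for 24 h. Lysates were loaded at 30 µg protein/lane on 12% SDS-PAGE and transferred to PVDF. Membranes were blocked 2 h in TBST, incubated with primary antibody overnight at 4 °C (p53 1:100, p27 1:500, NF-κB p65 1:500), then HRP secondary 1 h, with chemiluminescent detection. β-actin was the loading control; untreated and DMSO controls were run.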

A-375 [2] = assay: Increase in active PARP cleavage product (85kDa) level in human A375 cells at 4 uM after 24 hrs by Western blot; assay type: functional, cell-based
How it was run: (§1)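 A375 cells were exposed 24 h at 4 µM. Lysates (30 µg/lane) were run on 12% SDS-PAGE and transferred to PVDF, then probed overnight at 4 °C with anti-cleaved caspase-3 (1:200, detects 21 kDa) or anti-PARP (1:2000, detects 113 and 85 kDa). HRP secondary and chemiluminescence were used. β-tubulin was the loading control; untreated and DMSO controls were included.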

MDA-MB-435 = assay: Growth inhibition of human MDA-MB-435 cells by NCI anti-cancer screening method; assay type: functional
NCI-H322M = assay: Growth inhibition of human NCI-H322M cells by NCI anti-cancer screening method; assay type: functional
SK-MEL-28 = assay: Growth inhibition of human SK-MEL-28 cells by NCI anti-cancer screening method; assay type: functional
OVCAR-8 = assay: Growth inhibition of human OVCAR8 cells by NCI anti-cancer screening method; assay type: functional
CCRF-CEM = assay: Growth inhibition of human CCRF-CEM cells by NCI anti-cancer screening method; assay type: functional
786-0 = assay: Growth inhibition of human 786-0 cells by NCI anti-cancer screening method; assay type: functional
SNB-19 = assay: Growth inhibition of human SNB19 cells by NCI anti-cancer screening method; assay type: functional
NCI/ADR-RES = assay: Growth inhibition of human NCI/ADR-RES cells by NCI anti-cancer screening method; assay type: functional
A549 = assay: Growth inhibition of human A549 cells by NCI anti-cancer screening method; assay type: functional
SF-539 = assay: Growth inhibition of human SF539 cells by NCI anti-cancer screening method; assay type: functional
A-375 [3] = assay: Cell cycle arrest in human A375 cells assessed as decrease in G2/M phase at 4 uM after 24 hrs by propidium iodide staining based flow cytometry; assay type: functional; set-up: scale not given: the % may be the effect or the level left
How it was run: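 A375 melanoma cells (DMEM, 10% FCS, 37 °C, 5% CO2) seeded at 5×10^5 per dish and grown 24 h, then exposed to 0–4 µM for 24 h. Harvested with trypsin-EDTA, fixed in ice-cold 70% ethanol, RNase A treated (1 mg/ml, 37 °C, 30 min), stained with propidium iodide and analysed by flow cytometry for phase distribution.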

CAKI-1 = assay: Growth inhibition of human Caki1 cells by NCI anti-cancer screening method; assay type: functional
OVCAR-5 = assay: Growth inhibition of human OVCAR5 cells by NCI anti-cancer screening method; assay type: functional
NCI = assay: Growth inhibition of human RXF393 cells by NCI anti-cancer screening method; assay type: functional
SR = assay: Growth inhibition of human SR cells by NCI anti-cancer screening method; assay type: functional
NCI-H522 = assay: Growth inhibition of human NCI-H522 cells by NCI anti-cancer screening method; assay type: functional
A-375 [4] = assay: Cytotoxicity against human A375 cells assessed as cell viability after 24 hrs by MTT assay; assay type: functional
How it was run: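 A375 cells seeded at 10,000/well, incubated overnight, then treated for 24 h. MTT added at 10% of culture volume for 2 h at 37 °C. Formazan dissolved in 20% SDS/50% DMF overnight at 37 °C; absorbance read at 570 nm against a medium blank. Viability expressed as percent of untreated cells.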

SN12C = assay: Growth inhibition of human SN12C cells by NCI anti-cancer screening method; assay type: functional
NCI-H226 = assay: Growth inhibition of human NCI-H226 cells by NCI anti-cancer screening method; assay type: functional
DU-145 = assay: Growth inhibition of human DU145 cells by NCI anti-cancer screening method; assay type: functional
HCC 2998 = assay: Growth inhibition of human HCC2998 cells by NCI anti-cancer screening method; assay type: functional
A-375 [5] = assay: Increase in active caspase-3 protein level in human A375 cells at 4 uM after 24 hrs by Western blot; assay type: functional, cell-based; how it was run: as §1
Nucleic Acid = assay: Binding affinity to calf thymus DNA assessed as change in melting temperature at 20 uM at pH 7 incubated for 18 hrs at 37 degC by thermal denaturation assay; assay type: nucleic-acid assay; details: Bos taurus
How it was run: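 CT-DNA (100 µM in phosphate) with 20 µM ligand, 1:5 [PBD]/[DNA], in 10 mM sodium phosphate/1 mM Na2EDTA buffer pH 7.00. Ligand added from methanol solution; incubated at 37 °C for 0 or 18 h. A260 monitored while heating 1 °C/min over 40–90 °C. Tm taken from d(A260)/dT maxima; ΔTm = Tm(DNA+PBD) − Tm(DNA alone). Values are means of at least three determinations, corrected for methanol cosolvent.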

`COc1cc2c(cc1OCCCCCOc1ccc(-n3c(C)nc4ccccc4c3=O)cc1)N=C[C@@H]1CCCN1C2=O` gave a GI50 (MDA-MB-231) of 170 nM, a GI50 (UACC-257) of 390 nM and a GI50 (A498) of 160 nM. For the same compound, the GI50 (MDA-MB-468) was 160 nM, the GI50 (COLO 205) was 180 nM and the GI50 (BT-549) was 110 nM. For the same compound, the inhibition (A-375 [1]) was “Active”, the Activity (A-375 [2]) was “Active” and the GI50 (MDA-MB-435) was 160 nM. For the same compound, the GI50 (NCI-H322M) was 260 nM, the GI50 (SK-MEL-28) was 200 nM and the GI50 (OVCAR-8) was 340 nM. For the same compound, the GI50 (CCRF-CEM) was 160 nM, the GI50 (786-0) was 170 nM and the GI50 (SNB-19) was 280 nM. It also gave a GI50 (NCI/ADR-RES) of 1730 nM, a GI50 (A549) of 230 nM and a GI50 (SF-539) of 220 nM. It also gave an Activity (A-375 [3]) of 9.15%, a GI50 (CAKI-1) of 190 nM and a GI50 (OVCAR-5) of 330 nM. It also gave a GI50 (NCI) of 210 nM, a GI50 (SR) of 110 nM and a GI50 (NCI-H522) of 120 nM. For the same compound, the Activity (A-375 [4]) was 49.01%, the GI50 (SN12C) was 240 nM and the GI50 (NCI-H226) was 160 nM. For the same compound, the GI50 (DU-145) was 260 nM, the GI50 (HCC 2998) was 260 nM and the Activity (A-375 [5]) was “Active”. It also gave a ΔTm (Nucleic Acid) of 2.3 °C.
